Experimental data: paper PMC3404614 (Biochimica et Biophysica Acta, 2012)
Several values for one entry are separate records, joined by “and”; a condition that tells them apart may be missing. Equal values may be shown once. Read-outs that look alike come from different tables or passages of the source.

Tests used:
PKC = test: Effect of PKC inhibition on CCK- and TPA-stimulated pY416 Yes phosphorylation; assay type: cell-based, rat
In short: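 Rat acini were pretreated with the PKC inhibitor GF109203X (5 µM) during preincubation, then incubated with 100 nM CCK (1 min) or 1 µM TPA (2.5 min) at 37 °C. Lysates were immunoprecipitated with anti-Yes and blotted for pY416 Src family and total Yes, quantified by densitometry. Results are expressed as % of control, mean ± S.E., n=4.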

Yes kinase [1] = assay type: cell-based, rat; details: for Yes pY416 phosphorylation, time course, 1 min: 1 min incubation; for tmax (Yes pY416 phosphorylation) / t1/2 (Yes pY416 phosphorylation): CCK (100 nM) or TPA (1 µM)
In short: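 Collagenase-dispersed rat acini were preincubated 2 h at 37 °C, then incubated with CCK (100 nM) or TPA (1 µM) for times up to 15 min. Yes was immunoprecipitated (4 µg anti-Yes, protein G, overnight 4 °C), then blotted for pY416 and total Yes and read by densitometry. Values are % of zero-time control, mean ± S.E., n=7, with t1/2 from curve fitting.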

Yes kinase [2] = assay type: cell-based, rat; details: for association of Yes with p125FAK, PYK2, PI3K, PKD, p130Cas, Shc and PKCδ (Co-IP) / association of Yes with Raf, Cbl or ERK1/2 (Co-IP): CCK 100 nM 2.5 min or TPA 1 µM 5 min; for association of Yes with p125FAK, PYK2, PI3K, PKD, p130Cas, Shc and PKCδ (Co-IP): 8 experiments; for association between Yes and PI3K / association of Yes with autophosphorylated forms pY397 p125FAK and pY402 PYK2: CCK or TPA; for direct association of Raf, Cbl or ERK1/2 with Yes, reverse Co-IP: Cbl or ERK1/2 antibodies, detection with Yes antibodies; for association of Yes with Cbl or Erk 1/2 (Co-IP), discussion / association of Yes with focal adhesion kinases, PKCδ, Shc, p130Cas, PI3K, PTEN and PKD (Co-IP): TPA and CCK, physiological and supramaximal concentrations
Lyn [3] = details: pancreatic acini; cited from earlier work
PKC-δ and Src = details: PC-12 cells and parotid cells; cited from earlier work
[4] = system: endoplasmic reticulum Ca^2+-ATPase; test: Effect of Ca2+ depletion on CCK- and TPA-stimulated pY416 Yes phosphorylation; assay type: cell-based, rat; details: for inhibition of TPA-/CCK-stimulated Yes activation (thapsigargin, words): TPA and CCK as stimulants
[5] = system: [Ca^2+i] increase stimulated by CCK; details: thapsigargin, calcium-free medium; cited from earlier work
Lyn [6] = details: cited from earlier work
Yes kinase [7] = assay type: cell-based, rat
In short: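 Rat pancreatic acini were prepared by collagenase digestion, preincubated 2 h at 37 °C in HEPES buffer (pH 7.45), then exposed to graded concentrations of CCK or CCK-JMV at 37 °C. Yes was immunoprecipitated from lysates and immunoblotted for pY416 Src family, with total Yes as loading control, and quantified by densitometry.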

Yes = details: cited from earlier work; for activation of Yes by EGF and PDGF: hepatocytes and fibroblasts
SFK = details: cited from earlier work
Fyn = details: cited from earlier work
Src = details: cited from earlier work
Hck = details: endothelial cells; cited from earlier work
adenylate cyclase = details: cited from earlier work; for activation of PLC cascades or adenylate cyclase: pancreatic acinar cell; for adenylate cyclase activation: rat pancreatic acini
Akt = test: pS473 Akt phosphorylation by pancreatic growth factors; assay type: cell-based; details: rat pancreatic acini; data not shown
cSrc = details: murine fibroblasts; cited from earlier work
CCK2 receptors = test: CCK2 receptor ligands: pY416 Yes phosphorylation in rat pancreatic acini; assay type: cell-based; details: gastrin 10 nM, 1 min
[8] = from CCK-JMV partial stimulation

## CN(C)CCCn1cc(C2=C(c3c[nH]c4ccccc34)C(=O)NC2=O)c2ccccc21 [GF109203X]
PKC; GF109203X + CCK
  decrease in CCK-stimulated activation of Yes by PKC inhibitor: 80%
PKC; TPA and CCK as stimulants
  inhibition of TPA-/CCK-stimulated Yes activation (PKC inhibitor, words): inhibit TPA−/CCK-stimulated Yes

## CCCCCCCCCCCCCC(=O)O[C@@H]1[C@@H](C)[C@@]2(O)[C@@H](C=C(CO)C[C@]3(O)C(=O)C(C)=C[C@@H]23)[C@@H]2C(C)(C)[C@]12OC(C)=O [TPA, 12-O-tetradecanoylphorbol-13-acetate]
Yes kinase [1]; means±S.E., 7 experiments
  Yes pY416 phosphorylation, time course, 1 min: 153±25 % of control
  t1/2 (Yes pY416 phosphorylation): 1.25±0.24 min
Yes kinase [1]; 7 experiments
  tmax (Yes pY416 phosphorylation): 2.49±0.29 min
Yes kinase [1]; TPA, 2.5 min, means±S.E., 7 experiments, p<0.05
  Yes pY416 phosphorylation, time course, 2.5 min: 266±47 % of control
Yes kinase [1]; sustained increase
  duration of increased Yes pY416 phosphorylation: 15 min
Yes kinase [2]
  association of Yes with p125FAK, PYK2, PI3K, PKD, p130Cas, Shc and PKCδ (Co-IP): produced an increase in the association of Yes
  association between Yes and PI3K: stimulated an association between Yes and PI3K
  association of Yes with autophosphorylated forms pY397 p125FAK and pY402 PYK2: stimulates an association of Yes with each of their specific autophosphorylated forms
  direct association of Raf, Cbl or ERK1/2 with Yes, reverse Co-IP: did not obtained any stimulated direct association with Yes
  association of Yes with Cbl or Erk 1/2 (Co-IP), discussion: not with Cbl or Erk 1/2
  association of Yes with focal adhesion kinases, PKCδ, Shc, p130Cas, PI3K, PTEN and PKD (Co-IP): stimulate the association of Yes
Yes kinase [2]; data not shown
  association of Yes with Raf, Cbl or ERK1/2 (Co-IP): not with Raf, Cbl or ERK1/2
Lyn [3]
  association of Lyn with PKC-δ, Shc, p125FAK and Pyk-2: stimulated its association with PKC-δ, Shc, p125FAK and Pyk-2
PKC-δ and Src
  association of PKC-δ and Src: neither TPA nor carbachol stimulated the association of PKC-δ and Src

## C/C=C(/C)C(=O)O[C@H]1C(C)=C2[C@H]([C@@H]1OC(=O)CCCCCCC)[C@@](C)(OC(C)=O)C[C@H](OC(=O)CCC)[C@@]1(O)[C@H]2OC(=O)[C@@]1(C)O [Thapsigargin]
[4]
  inhibition of TPA-/CCK-stimulated Yes activation (thapsigargin, words): inhibit TPA−/CCK-stimulated Yes
[4]; listed as thapsigargin
  inhibition of TPA-/CCK-stimulated Yes activation (thapsigargin, words): did not completely inhibit CCK-stimulated Yes activation
[4]; thapsigargin, calcium-depleting conditions, + CCK
  reduction of CCK-stimulated Yes activation by thapsigargin (Ca2+ depletion): 71%
[5]
  inhibition of CCK-stimulated [Ca2+]i increase: completely inhibit

## C[N+](C)(C)CCOC(N)=O [carbachol]
Lyn [6]
  Lyn activation in pancreatic acinar cells: activated
PKC-δ and Src
  association of PKC-δ and Src: neither TPA nor carbachol stimulated the association of PKC-δ and Src

## COOH-terminal octapeptide of cholecystokinin [CCK]
Yes kinase [7]; CCK 100 nM, means±S.E., 5 experiments
  maximal stimulation of Y416 phosphorylation of Yes: 280±16 % of control
Yes kinase [7]; CCK dose-response
  lowest concentration with detectable increase in Y416 phosphorylation of Yes: 10 pM
Yes kinase [7]; [8]
  share of CCK stimulation of Yes mediated by high affinity CCK1 receptor state: 64%
  share of CCK stimulation of Yes mediated by low affinity CCK1 receptor state: 36%
Yes kinase [1]; means±S.E., 7 experiments
  Yes pY416 phosphorylation, time course, 1 min: 310±43 % of control
  t1/2 (Yes pY416 phosphorylation): 0.309±0.042 min and 0.31±0.04 min
Yes kinase [1]; 7 experiments
  tmax (Yes pY416 phosphorylation): 1 min and 0.98±0.14 min
Yes kinase [1]; CCK, 30-second incubation, means±S.E., 7 experiments, p<0.05
  Yes pY416 phosphorylation, time course, 30 s: 278±27 % of control
Yes kinase [2]; CCK 100 pM and 0.1 nM, 2.5 min
  association of Yes with p125FAK (Co-IP), low CCK: not with ^p125FAK
Yes kinase [2]; CCK 100 pM and 0.1 nM, data not shown
  association of Yes with Raf, Cbl or ERK1/2 (Co-IP), low CCK: with Raf, Cbl or ERK1/2 (data not shown)
Yes kinase [2]
  association of Yes with p125FAK, PYK2, PI3K, PKD, p130Cas, Shc and PKCδ (Co-IP): produced an increase in the association of Yes
  association between Yes and PI3K: stimulated an association between Yes and PI3K
  association of Yes with autophosphorylated forms pY397 p125FAK and pY402 PYK2: stimulates an association of Yes with each of their specific autophosphorylated forms
  direct association of Raf, Cbl or ERK1/2 with Yes, reverse Co-IP: did not obtained any stimulated direct association with Yes
  association of Yes with Cbl or Erk 1/2 (Co-IP), discussion: not with Cbl or Erk 1/2
  association of Yes with focal adhesion kinases, PKCδ, Shc, p130Cas, PI3K, PTEN and PKD (Co-IP): stimulate the association of Yes
Yes kinase [2]; data not shown
  association of Yes with Raf, Cbl or ERK1/2 (Co-IP): not with Raf, Cbl or ERK1/2
Lyn [6]
  Lyn activation in pancreatic acinar cells: activated
Yes; rat pancreatic acinar cell line AR42J
  activation of Yes through CCK2 receptors: activate Yes through CCK2 receptors
Lyn [3]
  association of Lyn with PKC-δ, Shc, p125FAK and Pyk-2: stimulated its association with PKC-δ, Shc, p125FAK and Pyk-2

## Endothelin-1: interacts with ET-1 and ET-3 receptors in the pancreatic acinar cell
Lyn [6]
  Lyn activation in pancreatic acinar cells: weakly stimulated
SFK; different cells
  SFK activation by endothelin: activates SFKs in different cells
Fyn; endothelial cells
  Fyn activation by endothelin: activated the SFK Fyn
Src; endothelial cells
  Src inhibition by endothelin: inhibited
Yes; endothelial cells
  Yes activity with endothelin: unaltered
Hck
  Hck inhibition by endothelin: inhibited
Adenylate cyclase
  activation of PLC cascades or adenylate cyclase: does not activate PLC cascades nor activate adenylate cyclase
Adenylate cyclase; listed as endothelin
  activation of PLC cascades or adenylate cyclase: does not stimulate phospholipase C or adenylate cyclase

## Epidermal growth factor (NSNTGCPPSYDGYCLNGGVCMYVESVDRYVCNCVIGYIGERCQHRDLRWWKLR; UniProt P07522 974-1026, looked up) [EGF]
Akt
  pS473 Akt phosphorylation: stimulated pS473 Akt phosphorylation
cSrc
  cSrc activation: activate the SFK, cSrc
Yes
  activation of Yes by EGF and PDGF: stimulated activation of Yes

## Gastrin
CCK2 receptors
  pY416 Yes phosphorylation by gastrin: did not produce any increase in pY416 Yes phosphorylation

## Secretin: activates adenylate cyclase in rat pancreatic acini
Lyn [6]
  Lyn activation in pancreatic acinar cells: weakly stimulated
SFK; other studies
  SFK activation by secretin: activated the SFKs
Adenylate cyclase
  adenylate cyclase activation: activates adenylate cyclase

## basic fibroblast growth factor [bFGF]
Akt
  pS473 Akt phosphorylation: stimulated pS473 Akt phosphorylation
SFK; bFGF, pancreatic acinar cells
  SFK activation in pancreatic acinar cells: not activate SFK
cSrc
  cSrc activation: activate the SFK, cSrc

## bombesin
Lyn [6]
  Lyn activation in pancreatic acinar cells: activated

## insulin-like growth factor 1 [IGF-1]
Akt
  pS473 Akt phosphorylation: stimulated pS473 Akt phosphorylation
Src; differentiating preadipocytes
  Src activation by IGF: stimulates Src activation

## insulin: pancreatic growth factor
Akt
  pS473 Akt phosphorylation: stimulated pS473 Akt phosphorylation
SFK; skeletal muscle cells
  SFK activation by insulin: stimulates SFK activation
Fyn; ovarian cells
  Fyn activation by insulin: stimulates Fyn activation

## platelet-derived growth factor [PDGF]
Akt
  pS473 Akt phosphorylation: stimulated pS473 Akt phosphorylation
cSrc
  cSrc activation: activate the SFK, cSrc
Yes
  activation of Yes by EGF and PDGF: stimulated activation of Yes

## vasoactive intestinal peptide [VIP]
Adenylate cyclase
  adenylate cyclase activation: activates adenylate cyclase
